# Measurements from different studies.
# Lines come from different studies, so protocols differ.
# Genome polyprotein protease: Genome polyprotein, protease (ZIKV, UniProt A0A024B7W1)
# CDK8 with cyclin C: Cyclin-dependent kinase 8, with cyclin C (CDK8, Homo sapiens, UniProt P49336)
# USP14: Ubiquitin carboxyl-terminal hydrolase 14 (USP14, Homo sapiens, UniProt P54578)
# Adra1a: Alpha-1A adrenergic receptor (Adra1a, Rattus norvegicus, UniProt P43140)
# CTSB: Cathepsin B (CTSB, Homo sapiens, UniProt P07858)
Structure (SMILES),target,observed,action,technique,tested at,pH,inhibition [%]
N#Cc1ccc(NCCNCC(=O)N2N=CCC2C#N)nc1 (stereo not shown),"Dipeptidyl peptidase 9 (DPP9, Homo sapiens, UniProt Q86TI2)",enzyme activity,inhibitor,,1 µM,,49
O=c1cc(-c2ccccc2)oc2cc(O)cc(O)c12,Genome polyprotein protease,enzyme activity,inhibitor,FRET,100 µM,pH 7,19
c1ccc(C(NCCNC(c2ccccc2)c2ccccc2)c2ccccc2)cc1,"Voltage-dependent N-type calcium channel subunit alpha-1B (Cacna1b, Rattus norvegicus, UniProt Q02294)",cell-free assay,,,10 µM,,-6
Cn1c(=O)c2c(ncn2C)n(C)c1=O,Genome polyprotein protease,enzyme activity,inhibitor,FRET,100 µM,pH 7,6
C#Cc1n[nH]c2c(-c3cn([C@@H](C)c4ccccn4)c(=O)[nH]c3=O)cc(F)cc12,CDK8 with cyclin C,enzyme activity,inhibitor,,0.1 µM,,-1.7
OC(CCN1CC=C(c2ccc(F)cc2)CC1)c1ccc(F)c2ccccc12 (stereo not shown),"Plasmepsin II (Plasmodium falciparum, UniProt P46925)",enzyme activity,inhibitor,,5 µM,,18
N=C(N)c1ccc2cc(OC(=O)c3ccc(N=C(N)N)cc3)ccc2c1,USP14,enzyme activity,inhibitor,,10 µM,,0
C#Cc1n[nH]c2c(-c3cn([C@@H](C)c4ccccc4)c(=O)[nH]c3=O)cc(F)cc12,"Dual specificity protein kinase CLK3 (CLK3, Homo sapiens, UniProt P49761)",enzyme activity,inhibitor,,0.1 µM,,-0.8
CCOC(=O)c1ccc(OC(=O)CCCCCNC(=N)N)cc1,USP14,enzyme activity,inhibitor,,10 µM,,1
Oc1cc(O)c2c(c1)O[C@H](c1cc(O)c(O)c(O)c1)[C@H](O)C2,Genome polyprotein protease,enzyme activity,inhibitor,FRET,100 µM,pH 7,7
CC(C)N1CCC[C@H]1CNC(=O)c1cn(C2CCCC2)c(=O)c2c1c1ccccc1n2C,Adra1a,ligand displacement,,radioligand,10 µM,,16
CC(C)C[C@H](NC(=O)[C@H]1O[C@@H]1C(=O)O)C(=O)NCCCCN=C(N)N,CTSB,enzyme activity,inhibitor,,5 nM,,77
O=C(Nc1cccnn1)N1CCN([C@@H]2CCOc3cc(C(F)(F)F)ccc32)CC1,"Oxysterols receptor LXR-beta (NR1H2, Homo sapiens, UniProt P55055)",cell-free assay,,,20 µM,,-6
CN(C)C(=O)COC(=O)Cc1ccc(OC(=O)c2ccc(NC(=N)N)cc2)cc1,CTSB,enzyme activity,inhibitor,,10 µM,,0
O=C1N=C(N2CCCCN2)S/C1=C\c1ccc(F)cc1O,"5-hydroxytryptamine receptor 6 (HTR6, Homo sapiens, UniProt P50406)",ligand displacement,,radioligand,10 µM,,< 10
C[C@@H]1O[C@@H](O[C@H]2[C@H](Oc3cc(O)c4c(c3)O[C@H](c3ccc(O)cc3)CC4=O)O[C@H](CO)[C@@H](O)[C@@H]2O)[C@H](O)[C@H](O)[C@H]1O,Genome polyprotein protease,enzyme activity,inhibitor,FRET,100 µM,pH 7,12.5
Cn1cc(-c2cc(F)cc(N3CCn4c(cc5c4CCCC5)C3=O)c2CO)cc(Nc2ccc(N3CCN(C4COC4)CC3)cn2)c1=O,"MAP kinase-activated protein kinase 3 (MAPKAPK3, Homo sapiens, UniProt Q16644)",enzyme activity,inhibitor,,0.1 µM,,9
C[C@@H]1O[C@@H](OC[C@H]2O[C@@H](Oc3c(-c4ccc(O)c(O)c4)oc4cc(O)cc(O)c4c3=O)[C@H](O)[C@@H](O)[C@@H]2O)[C@H](O)[C@H](O)[C@H]1O,Genome polyprotein protease,enzyme activity,inhibitor,,200 µM,pH 8.5,95.4
CCN(CC)CCCC[C@H](NC(=O)[C@H](CC(C)C)NC(=O)[C@H](C)NC(=O)[C@H](Cc1ccccc1)NC(=O)c1ccc(C(C)(C)C)cc1)C(=O)N[C@@H](CO)C(=O)OC,"C-X-C chemokine receptor type 2 (CXCR2, Homo sapiens, UniProt P25025)",ligand displacement,,radioligand,10 µM,,-12
CC(C)C[C@H](NC(=O)[C@H](Cc1ccccc1)NC(=O)c1cnccn1)B(O)O,"Suppressor of tumorigenicity 14 protein (ST14, Homo sapiens, UniProt Q9Y5Y6)",cell-free assay,inhibitor,,33 µM,,51.5
COc1cc(Nc2ncc(F)c(Nc3ccc4c(n3)NC(=O)C(C)(C)O4)n2)cc(OC)c1OC,"SNF-related serine/threonine-protein kinase (SNRK, Homo sapiens, UniProt Q9NRH2)",binding,,,10 µM,,7
O=c1c(O)c(-c2ccc(O)c(O)c2)oc2cc(O)cc(O)c12,Genome polyprotein protease,enzyme activity,inhibitor,FRET,100 µM,pH 7,37
Cc1ncc(C)n2nc(/C=C/c3nc(N4CCCC4)cc(N4CCOCC4)n3)nc12,"C-C chemokine receptor type 2 (CCR2, Homo sapiens, UniProt P41597)",cell-free assay,,,10 µM,,10
Cn1cc(-c2cccc(N3CCc4c(sc5c4CC(C)(C)C5)C3=O)c2CO)cc(Nc2ccncn2)c1=O,CDK8 with cyclin C,enzyme activity,inhibitor,,1 µM,,-1
CCCCCCCCCCCC(=O)OC[C@@H](COP(=O)(O)OCCNC(=O)c1ccc(Cn2c(=O)[nH]c3c(N)nc(OCCOC)nc32)cc1)OC(=O)CCCCCCCCCCC,Adra1a,ligand displacement,,radioligand,10 µM,,-11
